Experimental data as given in paper PMC3058531 (Biochemistry, 2010).
“Also recorded” adds a separate entry of the source. * marks the point of attachment. pNA = O=[N+]([O-])c1ccc(N*)cc1

How the values were obtained:
[1] = molecular target: T1, Southampton norovirus 3C protease (SV3CP) (Southampton virus, UniProt Q04544); experiment: Chromogenic pNA peptide substrate cleavage, initial rates at 405 nm; assay type: biochemical; details: compared with Ac-EFQLQ-pNA or other trial substrates; pH 8.5
Outline: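 Recombinant SV3CP expressed in E. coli BL21(DE3) pLysS, self-excised from flanking sequences, purified by two cation-exchange steps. N-acetylated peptide-pNA substrates in DMSO, diluted into 100 mM Tris pH 8.5 with 5 mM β-mercaptoethanol (final substrate 0.1−3.0 mM, enzyme 0.1 mg/mL). A405 of samples read every 1 min for 10 min; initial rates gave KM, kcat and kcat/KM.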

[2] = molecular target: T1, Southampton norovirus 3C protease (SV3CP); assay type: biochemical; details: preincubation with millimolar concentrations of the inhibitor prior to addition of substrate; within the dead time of the experiment
[3] = molecular target: T1, Southampton norovirus 3C protease (SV3CP); experiment: Mass spectrometry of the SV3CP-MAPI complex; assay type: binding; details: single major protein peak at 20045 Da
[4] = test system: Southampton norovirus 3C protease (SV3CP), Cys 139; experiment: X-ray structure of the SV3CP-MAPI complex; assay type: binding; details: cocrystal at 1.7 Å resolution, PDB 2IPH; crystals at pH 8.5
[5] = Solubility of the inhibitor in protein buffer; assay type: physicochemical; details: 10% DMSO had to be included in the buffer

T1 sequence (Q04544 1100-1280 limits assumed): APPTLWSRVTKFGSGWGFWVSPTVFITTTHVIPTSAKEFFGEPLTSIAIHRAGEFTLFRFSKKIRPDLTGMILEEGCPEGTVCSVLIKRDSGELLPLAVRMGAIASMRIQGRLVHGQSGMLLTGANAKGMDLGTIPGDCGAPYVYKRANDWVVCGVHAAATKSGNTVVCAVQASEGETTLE

| Substance | kcat/KM, kcat and KM comparison in words [1] | time to irreversible inactivation of the enzyme [2] | binding stoichiometry [3] | covalent binding mode [4] | solubility (in words) [5] |
| --- | --- | --- | --- | --- | --- |
| Ac-DEFQLQ-pNA | had a kcat which was higher than that of Ac-EFQLQ-pNA although its proportionately higher KM meant that it was a slightly inferior substrate in terms of specificity constant |  |  |  |  |
| Ac-EFQLQ-pNA | had the highest kcat/KM ratio; also recorded: the best substrate in terms of specificity constant (kcat/KM ratio) |  |  |  |  |
| acetyl-Glu-Phe-Gln-Leu-Gln-X [MAPI] |  | < 30 s | one molecule of SV3CP plus one molecule of the inhibitor | the active site thiol of Cys 139 is bound covalently to the C-terminal Michael-acceptor extension of the inhibitor MAPI | essentially insoluble |
